Results reported in paper PMC12495087 (ESMO Open, 2025).

Key:
Type in all cases: in vivo, human
[1] = tested on: tumors with local RET results; assay: clinical outcome by local RET result
Summary of the method: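 RET alteration was confirmed locally by DNA- or RNA-based assays of tumour tissue or blood. Patients took oral drug once daily in 28-day cycles (10–150 mg escalation; expansion at recommended phase II dose). Investigator assessed response by RECIST v1.1 in patients with evaluable overall response and percent tumour-size change from baseline. ORR and DCR summarised with two-sided 95% exact CIs.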

[2] = tested on: tumors with cfDNA-detected RET alterations; assay: clinical outcome by cfDNA RET alteration
Summary of the method: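 Adults with advanced RET-altered solid tumours took oral drug once daily in 28-day cycles (10–150 mg dose escalation; expansion at recommended phase II dose). RET status came from plasma cfDNA drawn at screening (within 28 days pre-dose), cycle 1 day 15 (±2 days) and cycle 2 day 1. Investigator assessed response by RECIST v1.1 in patients with evaluable response and tumour-size change. ORR/DCR given with two-sided 95% exact CIs.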

[3] = phase I study: plasma pharmacokinetics
[4] = tested on: advanced solid tumors with RET gene alteration; assay: phase I study: tumor response per RECIST v.1.1, evaluable analysis set
Summary of the method: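 Investigator assessed response by RECIST v1.1. Drug was taken orally once daily in 28-day cycles, 10–150 mg in part A escalation and 75 mg in part B expansion, until progression. ORR and DCR summarised with two-sided 95% exact CIs. Duration of response and other time-to-event endpoints estimated by Kaplan–Meier.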

[5] = 58 patients with cfDNA RET alterations
[6] = cfDNA RET alteration total, n = 58

In the case of `COc1cc2cc(-c3ccc(CC(=O)Nc4cc(C(C)(C)C(F)(F)F)no4)cn3)cnc2cc1OC` [BOS172738], the “BOR: PD” value ([1]; local Indel, n = 6) is reported as 1 (17) n (%), the “BOR: PR” value ([1]; local Indel, n = 6) is reported as 1 (17) n (%) and the “BOR: SD” value ([1]; local Indel, n = 6) is reported as 4 (67) n (%). The “DCR (PR + SD)” value ([1]; local Indel, n = 6) was 5 (83) n (%), the ORR ([1]; local Indel, n = 6) was 1 (17) n (%) and the “BOR: PD” value ([1]; local RET fusions, n = 57) was 10 (18) n (%). The “BOR: PR” value ([1]; local RET fusions, n = 57) was 21 (37) n (%), the “BOR: SD” value ([1]; local RET fusions, n = 57) was 26 (46) n (%) and the “DCR (PR + SD)” value ([1]; local RET fusions, n = 57) was 47 (82) n (%). For the same compound, the ORR ([1]; local RET fusions, n = 57) was 21 (37) n (%), the “BOR: PD” value ([1]; local RET total, n = 93) was 20 (22) n (%) and the “BOR: PR” value ([1]; local RET total, n = 93) was 28 (30) n (%). The “BOR: SD” value ([1]; local RET total, n = 93) was 45 (48) n (%), the “DCR (PR + SD)” value ([1]; local RET total, n = 93) was 73 (78) n (%) and the ORR ([1]; local RET total, n = 93) was 28 (30) n (%). The “BOR: PD” value ([1]; local SNV, n = 30) was 9 (30) n (%), the “BOR: PR” value ([1]; local SNV, n = 30) was 6 (20) n (%) and the “BOR: SD” value ([1]; local SNV, n = 30) was 15 (50) n (%). The “DCR (PR + SD)” value ([1]; local SNV, n = 30) was 21 (70) n (%), the ORR ([1]; local SNV, n = 30) was 6 (20) n (%) and the “partial responses as best response” value [2, 5] was 29%. The “progressive disease as best response” value [2, 5] was 28%, the “stable disease as best response” value [2, 5] was 43% and the “BOR: PD” value [2, 6] was 16 (28) n (%). For the same compound, the “BOR: PR” value [2, 6] was 17 (29) n (%), the “BOR: SD” value [2, 6] was 25 (43) n (%) and the “DCR (PR + SD)” value [2, 6] was 42 (72) n (%). The ORR [2, 6] was 17 (29) n (%), the “BOR: PD” value ([2]; cfDNA RET fusions + SNV, n = 2) was 1 (50) n (%) and the “BOR: PR” value ([2]; cfDNA RET fusions + SNV, n = 2) was 1 (50) n (%). The “BOR: SD” value ([2]; cfDNA RET fusions + SNV, n = 2) was 0 n (%), the “DCR (PR + SD)” value ([2]; cfDNA RET fusions + SNV, n = 2) was 1 (50) n (%) and the ORR ([2]; cfDNA RET fusions + SNV, n = 2) was 1 (50) n (%). The “BOR: PD” value ([2]; cfDNA RET fusions, n = 37) was 6 (16) n (%), the “BOR: PR” value ([2]; cfDNA RET fusions, n = 37) was 12 (32) n (%) and the “BOR: SD” value ([2]; cfDNA RET fusions, n = 37) was 19 (51) n (%). For the same compound, the “DCR (PR + SD)” value ([2]; cfDNA RET fusions, n = 37) was 31 (84) n (%), the ORR ([2]; cfDNA RET fusions, n = 37) was 12 (32) n (%) and the “BOR: PD” value ([2]; cfDNA SNV, n = 19) was 9 (47) n (%). For the same compound, the “BOR: PR” value ([2]; cfDNA SNV, n = 19) was 4 (21) n (%), the “BOR: SD” value ([2]; cfDNA SNV, n = 19) was 6 (32) n (%) and the “DCR (PR + SD)” value ([2]; cfDNA SNV, n = 19) was 10 (53) n (%). For the same compound, the ORR ([2]; cfDNA SNV, n = 19) was 4 (21) n (%), the “plasma concentrations remained quantifiable through” value ([3]; after dosing, cycle 1 day 1 and day 15) was no less than 24 h and the half-life ([3]; human, plasma, oral) was 1.75 to 3.5 days. For the same compound, the Tmax ([3]; human, plasma, oral, cycle 1 day 1, range across all dose levels) was 3 to 10 h, the Tmax ([3]; human, plasma, oral, cycle 1 day 15, range across dose levels) was 1 to 3.1 h and the “steady state reached by” value ([3]; most treatment groups, based on mean trough concentration and effective t½) was no more than 15 days. For the same compound, the “objective DCR (ODCR)” value ([4]; 100 mg dose, part A) was 93%, the “median time to response” value ([4]; all confirmed responders) was 1.79 months and the “reduction in brain target lesions” value ([4]; one patient with brain metastases, first post-baseline scan) was 43%. The “median PFS” value ([4]; overall, evaluable analysis set) was 7.16 months, the “BOR: CR” value ([4]; parts A and B total, N=101) was “No patients” and the intracranial activity ([4]; patients with brain metastases) was “intracranial activity was also observed”.
